# bovine MsrA act: bovine MsrA enzyme activators, primary screen, biochemical, absorbance, HTS; purified bovine MsrA, absorbance read-out; Methionine sulfoxide reductase A (Bos taurus); 360,000 tested, 0.3% active; AID 602163, 2012; activation, % at 10.6 µM; in the data active = activation above about 7.5%
# PKA-R1A activ: activators of PKA-R1A holoenzyme, primary screen, biochemical, fluorescence polarization, Cy5-IP20, bovine R1A, mouse PKAc; cAMP-dependent protein kinase type I-alpha regulatory subunit (Bos taurus) + …; PKA-R1A dissociation; scaled: DMSO 0%, 113 µM cGMP 100%; activation, % at 11.4 µM; 340,000 tested, 0.083% active; AID 504707, 2011;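 active = percent activation above the mean of all tested compounds plus 3 SD, cut at about 19% in these data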;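 also: higher means more PKAc released from R1A so a rise in polarization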
# PKA-R2B activ: activators of PKA-R2B holoenzyme, primary screen, biochemical, fluorescence polarization, Cy5-IP20, human | PKA-R2B holoenzyme dissociation; R2B truncated from residue 108, S112A mutant; 0% DMSO only, 100% 113 µM cGMP | cAMP-dependent protein kinase catalytic subunit beta (Homo sapiens) + cAMP-dependent … | 340,000 tested, 0.079% active | activation, % at 11.4 µM | AID 504700, 2011;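 active = activation above a cutoff set at the mean over all compounds plus 3 SD, cut at about 18% in these data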;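 also: higher means more holoenzyme dissociation and a rise in polarization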
# Target sequence (P31323 whole entry, looked up, other chains not shown, the tested form may be a part): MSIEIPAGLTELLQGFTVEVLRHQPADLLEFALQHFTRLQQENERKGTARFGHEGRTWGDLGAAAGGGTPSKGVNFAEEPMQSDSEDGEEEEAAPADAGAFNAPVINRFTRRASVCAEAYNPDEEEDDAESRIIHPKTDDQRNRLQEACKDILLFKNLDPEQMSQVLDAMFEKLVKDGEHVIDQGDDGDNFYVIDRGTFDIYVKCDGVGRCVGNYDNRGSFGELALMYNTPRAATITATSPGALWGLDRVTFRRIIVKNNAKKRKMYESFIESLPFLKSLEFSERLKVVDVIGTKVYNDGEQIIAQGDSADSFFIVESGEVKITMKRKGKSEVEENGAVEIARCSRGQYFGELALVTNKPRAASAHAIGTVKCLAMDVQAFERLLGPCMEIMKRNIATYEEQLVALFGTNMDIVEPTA
# MsrA inhibitor: bovine MsrA enzyme inhibitors, primary screen, biochemical, absorbance, HTS | AID 651718, 2012 | 360,000 tested, 0.75% active | inhibition, % at 15.5 µM | Methionine sulfoxide reductase A (Bos taurus) | purified bovine MsrA, absorbance read-out; in the data active = inhibition above about 4.5%
# VIM-2 inh: VIM-2 metallo-beta-lactamase inhibitors, primary screen, biochemical, epi-absorbance readout, Pseudomonas aeruginosa enzyme; purified VIM-2, nitrocefin hydrolysis, epi-absorbance fluorescence; inhibition, % at 5.6 µM; 290,000 tested, 0.89% active;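 active = inhibition above the mean of all tested compounds plus 3 SD, cutoff set per screening run, cut at about 7.5% in these data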;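 also: red hydrolysis product quenches plate fluorescence so inhibitors raise well fluorescence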
# IMP-1 inh-1: IMP-1 metallo-beta-lactamase inhibitors, primary screen, biochemical, epi-absorbance readout, Pseudomonas aeruginosa enzyme | metallo-beta-lactamase IMP-1 (Pseudomonas aeruginosa) | purified IMP-1, nitrocefin hydrolysis, epi-absorbance fluorescence | inhibition, % at 5.6 µM | 290,000 tested, 0.45% active;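 active = inhibition above the mean plus 3 SD of all compounds in the same screening run, cut at about 4.5% in these data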
#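 system = purified recombinant IMP-1 beta-lactamase | amount = 0.2 nM IMP-1, as dispensed | medium = HEPES buffer pH 7.1 with ZnSO4 and Brij 35 | times = 25 °C, 15 min preincubation, 25 min reaction | detection = plate fluorescence quenching by hydrolysis product, ex 480/em 530 nm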
# IMP-1 inh-2: IMP-1 metallo-beta-lactamase inhibitors, confirmation, selectivity assay for selective VIM-2 inhibitor project, biochemical, epi-absorbance readout, triplicate; inhibition, % at 5.6 µM; 1,300 tested, under 10 active; shares compounds with VIM-2 inh; purified IMP-1, nitrocefin hydrolysis, epi-absorbance fluorescence; call rule not given here
# VIM-2 FRET ctr: VIM-2 inhibitors in FRET format, confirmation, artefact control for selective VIM-2 inhibitor project, biochemical, epi-absorbance artifact exclusion; inhibition, % at 5.6 µM; shares compounds with VIM-2 inh; purified VIM-2, CCF2 FRET substrate hydrolysis; 1,300 tested, 23% active; AID 1857, 2009;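 active = inhibition above the mean of all tested compounds plus 3 SD, cut at about 19% in these data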
# TEM-1 inh: TEM-1 serine beta-lactamase inhibitors, counter-screen for VIM-2 inhibitor project, biochemical, epi-absorbance, HTS; shares compounds with VIM-2 inh; 1,300 tested, 3% active; AID 1866, 2009; Purified TEM-1, nitrocefin hydrolysis, epi-absorbance fluorescence; inhibition, % at 5.6 µM;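 active = inhibition above that campaign's mean inhibition plus 3 SD, cut at about 0.46% in these data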
# Target sequence (P62593 whole entry, looked up): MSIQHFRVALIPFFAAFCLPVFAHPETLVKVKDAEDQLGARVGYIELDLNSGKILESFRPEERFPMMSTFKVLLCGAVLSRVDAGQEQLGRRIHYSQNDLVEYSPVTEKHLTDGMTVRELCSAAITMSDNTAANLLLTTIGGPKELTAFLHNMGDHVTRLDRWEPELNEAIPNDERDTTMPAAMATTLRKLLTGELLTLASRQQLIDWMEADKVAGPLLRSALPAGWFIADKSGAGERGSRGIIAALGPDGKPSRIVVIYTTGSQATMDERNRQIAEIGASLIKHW
# VIM-2 confirm 2: VIM-2 metallo-beta-lactamase inhibitors, confirmation, biochemical, epi-absorbance, hits shared with IMP-1 screen. inhibition, % at 5.6 µM. 1,300 tested, 96% active. AID 2187, 2009. shares compounds with VIM-2 inh. purified VIM-2, nitrocefin hydrolysis;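 active = inhibition of the VIM-2 beta-lactamase enzyme above about 11% from the earlier first-round screen, limit read from the data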
# Numbers stand for hits; – = inactive; · = no result given. Sampled rows, rich in hits. Any-hit rate of the full collection: about 2.1%.
SMILES,bovine MsrA act,PKA-R1A activ,PKA-R2B activ,MsrA inhibitor,VIM-2 inh,IMP-1 inh-1,IMP-1 inh-2,VIM-2 FRET ctr,TEM-1 inh,VIM-2 confirm 2
CCCCNC(=O)C1CC(=O)N(CCC(C)C)C1 (stereo unspecified),–,–,–,–,–,–,·,·,·,·
CC1=CCC(C(=O)O)(C(=O)N/N=C/c2cccs2)C(c2ccc([N+](=O)[O-])cc2)C1 (stereo unspecified),–,–,–,–,31,–,–,–,–,–
C/C=C/c1ccc(OCC(=O)N(C)CC(=O)Nc2ccc(F)cc2)c(OC)c1,–,–,–,–,·,·,·,·,·,·
CCN1C(=O)C(C)C=C(C)C=C1C (stereo unspecified),–,–,–,–,·,·,·,·,·,·
COc1ccccc1-c1nc(C#N)c(NCCCn2ccnc2)o1,–,–,–,–,18,–,–,–,–,35
COc1cccc(=O)c2c(C)oc(C)c12,–,–,–,–,–,–,·,·,·,·
CN(CCO)c1ccc(-c2n[nH]c(=O)c3ccccc23)cc1[N+](=O)[O-],–,–,–,–,16.2,–,–,–,–,26.7
N#Cc1nc(-c2ccccc2)oc1NCCCn1ccnc1,–,–,–,–,26,–,–,–,–,45
O=C(CSc1nnc(NC(=O)c2c(F)cccc2F)s1)NCc1ccccc1,–,–,–,–,33.1,–,–,55.8,–,38.4
CCN1CCN(c2ccc(NC(=O)c3cccc(N4CCCC4=O)c3)cc2)CC1,–,–,–,–,17,–,–,–,–,22
COc1ccc(/C=C/C(=O)NC(=S)Nc2ccc(S(=O)(=O)Nc3cc(OC)ncn3)cc2)cc1,–,·,·,–,–,–,·,·,·,·
CCOc1cccc(C(=O)NC(=S)Nc2ccc(N3CCN(CC)CC3)cc2)c1,–,–,–,–,45,–,–,–,–,77
CN1CCN(C(=O)CCCOc2cc(=O)n(C)c3ccccc23)CC1,–,–,–,–,18,–,–,–,–,38
CCOC(=O)[C@]12CCCC=C1N(Cc1ccc3c(c1)OCO3)C(=O)[C@H](CC(=O)N1CCOCC1)C2,–,·,·,–,·,·,·,·,·,·
COC(=O)[C@]12CCCCC=C1N(CCc1ccc(OC)c(OC)c1)C(=O)[C@H](CC(=O)NCc1cccs1)C2,·,·,·,–,·,·,·,·,·,·
CON(Cc1ccccc1)S(=O)(=O)c1ccccc1Br,·,·,·,–,·,·,·,·,·,·
CCC(CO)Nc1ccc(-c2n[nH]c(=O)c3ccccc23)cc1[N+](=O)[O-] (stereo unspecified),–,–,–,–,22.4,–,–,–,–,32.1
COc1ccc(NC(=S)N2CCN(c3ccc4c(c3)C3CCN(C(=O)OCc5ccccc5)C4C3)CC2)c(OC)c1 (stereo unspecified),–,·,·,–,·,·,·,·,·,·
Cc1cc(N2CCN(c3ccccc3)CC2)n2nnnc2n1,–,–,–,–,–,–,·,·,·,·
CCN(CC(=O)Nc1ccc(NC(C)=O)cc1)C(=O)c1ccc(S(=O)(=O)N2CCCC2)cc1,–,–,–,–,·,·,·,·,·,·
CSc1nnc(-c2cc3c(-c4ccccc4)nn(C)c3s2)n1C,–,–,–,–,19,–,–,–,–,26
Cc1c(OCC(=O)NCC(O)c2ccccc2)ccc2c(-c3ccccc3)cc(=O)oc12 (stereo unspecified),–,–,–,–,12.6,–,–,–,–,26.3
Cc1cc(OCCCn2ccnc2)ccc1[N+](=O)[O-],–,–,–,–,28.2,–,–,–,–,38.8
COC(=O)C1=C(C)N(Cc2ccc(Br)cc2)C(=S)NC1c1ccccc1 (stereo unspecified),·,·,·,–,·,·,·,·,·,·
COc1ccc(C(=O)NC2CCN(CC(=O)NC3CCCCC3)CC2)cc1,–,–,–,–,–,–,·,·,·,·
SMILES,bovine MsrA act,PKA-R1A activ,PKA-R2B activ,MsrA inhibitor,VIM-2 inh,IMP-1 inh-1,IMP-1 inh-2,VIM-2 FRET ctr,TEM-1 inh,VIM-2 confirm 2
Cc1ccc(CNC(=O)[C@H]2O[C@@H](n3ccc(N)nc3=O)[C@H](O)[C@@H]2O)o1,–,·,·,–,·,·,·,·,·,·
CCCN(CCC)CCCNC(=O)c1cc2c(-c3ccc(OC)c(OC)c3)nn(C)c2s1,–,–,–,–,12,–,–,–,–,24
Cc1[nH]c(=O)[nH]c(=O)c1N(C)C,–,–,–,–,–,–,·,·,·,·
CN(C)c1ccc(/C=N/N(CCC(=O)NC(C)(C)C)C2=NS(=O)(=O)c3ccccc32)cc1,–,–,–,–,19.7,–,–,–,–,–
CCC(CC)c1nnc(NC(=O)C2CC(=O)N(C3CCCC3)C2)s1 (stereo unspecified),–,–,–,–,–,–,·,·,·,·
O=C(O)c1ccccc1/C=N/n1c(C2CCCCC2)n[nH]c1=S,–,–,–,–,15,–,–,32,–,21
CCOc1ccccc1C(=O)Nc1cccc(-c2ccc3nncn3n2)c1,–,–,–,–,21,–,–,–,–,31
Cc1nc([N+](=O)[O-])cn1CC(Cl)Cn1cc([N+](=O)[O-])nc1C,·,·,·,–,·,·,·,·,·,·
CCOc1ccccc1NC(=O)CSc1nc2[nH]ncc2c(=O)[nH]1,–,–,–,–,·,·,·,·,·,·
CC(C)C(=O)Nc1nnc(SCC(=O)NCc2cccs2)s1,–,–,–,–,13.9,–,–,41.1,–,26.3
CCOC(=O)c1sc2nc(C)nc(SCC(=O)N(CC)C3CCS(=O)(=O)C3)c2c1C (stereo unspecified),–,–,–,–,–,–,·,·,·,·
CCC(CO)Nc1ccc(-c2nn(C)c(=O)c3ccccc23)cc1[N+](=O)[O-] (stereo unspecified),–,–,–,–,25.0,–,–,–,–,45.0
CC(Oc1ccc2c3c(c(=O)oc2c1)CCCC3)C(=O)NCc1ccncc1 (stereo unspecified),–,–,–,–,25.3,–,–,–,–,37.6
O=C(CSc1ncn[nH]1)N1N=C(c2ccc(Cl)cc2)CC1c1ccco1 (stereo unspecified),–,–,–,–,13,–,–,30,–,17

# Screening data as filed in PubChem.
